# Test results as given in PMC12199099 (British Journal of Clinical Pharmacology, 2025).
# “And” between values parts separate entries of the source, which are not always exact repeats. Identical values can stand only once.
# What was measured:
# [1] = Population pharmacokinetic; format: in vivo, human; conditions: for geometric mean AUC24h,ss higher in Chinese patients than in White patients / geometric mean C max,ss higher in Chinese patients than in White patients: 100 mg BID, empirical Bayes estimates, Chinese n = 105, White n = 512
# Outline: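 Pooled plasma acalabrutinib/ACP-5862 data from 14 trials, with China study intensive and sparse schedules, were fitted to the existing model. Parent: two-compartment, five transit compartments. Metabolite: two-compartment, formation fixed at 0.4 CL/F. BOV was on MTT and F1; BSV on clearances and volumes. Race (East Asian vs non-East Asian), PPI, ECOG and health status were tested as proportional shifts. Estimation used NONMEM SAEM/IMP, with BLQ handled by M3.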
# CYP3A enzymes = conditions: cited from earlier work
# R/R CLL/SLL = experiment: Exposure-efficacy; format: in vivo, human; conditions: for relationship between exposures and efficacy endpoints (BOR and SPD): Chinese patients with R/R CLL/SLL (n = 60), 100 mg BID
# Outline: (§1)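 Chinese pivotal phase 1/2 study (MCL n = 34; CLL n = 60). Per-patient acalabrutinib, ACP-5862 and total active moiety AUC_24h,ss and C_max,ss were taken from pop-PK post hoc estimates. Total active moiety was adjusted for BTK potency and protein binding. Best overall response was assessed by an independent review committee: CR/PR/SD/PD for MCL, PR/PRL/SD for CLL/SLL. SPD change from baseline was also scored. Analysis was graphical plus logistic regression.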
# [2] = system: breast cancer‐resistance protein (BCRP); conditions: cited from earlier work
# [3] = cited from earlier work
# Exposure-safety = format: in vivo, human
# Outline: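 Pooled seven studies (six global plus China; n = 476). Endpoints were incidence of grade ≥2 AEs, grade ≥3 AEs, and grade ≥2 AEs of clinical interest occurring in ≥5% of patients (MedDRA v21.1). Post hoc pop-PK steady-state exposures (acalabrutinib AUC_24h,ss primary) were related to AE incidence by graphical plots and logistic regression with 95% CI. Analysis was run for the global and Chinese populations.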
# [4] = radio-labelled dose, humans; cited from earlier work
# [5] = format: in vivo, human; conditions: noncompartmental analysis, patients with intensive PK sampling
# [6] = at a 400 mg daily dose; cited from earlier work
# BTK [7] = conditions: 100 mg BID, clinical pharmacodynamic data; cited from earlier work
# R/R MCL = experiment: Exposure-efficacy; format: in vivo, human; conditions: for relationship between exposures and efficacy endpoints (BOR and SPD): Chinese patients with R/R MCL (n = 34), 100 mg BID
# Outline: as §1
# [8] = humans, cited from earlier work
# [9] = cited from earlier work; remark: listed apart in the source
# BTK [10] = conditions: cited from earlier work
# [11] = used for total active concentration; cited from earlier work
# [12] = Chinese R/R CLL/SLL, n = 60, 100 mg BID
# [13] = Chinese R/R MCL, n = 34, 100 mg BID
structure (smiles),measurement,setting,value
CC#CC(=O)N1CCC[C@H]1c1nc(-c2ccc(C(=O)Nc3ccccn3)cc2)c2c(N)nccn12 [acalabrutinib],"geometric mean AUC24h,ss higher in Chinese patients than in White patients",[1],28%
same,"geometric mean C max,ss higher in Chinese patients than in White patients",[1],28%
same,CL/F higher in healthy participants than in patients with B‐cell malignancies,[1]; covariate analysis,64.5%
same,Vp/F lower in healthy participants than in patients with B‐cell malignancies,[1]; covariate analysis,42.4%
same,"decrease in CL/F, ECOG performance status ≥2 compared with ECOG ≤1",[1]; covariate analysis,12.8%
same,reduction of F1 by PPIs,[1]; covariate analysis,30.7%
same,"CL/F, apparent clearance of parent drug, estimate (RSE %)",[1]; final model fixed effect,130.3 (0.4) L/h
same,"Ka, first‐order absorption rate constant, estimate (RSE %)",[1]; final model fixed effect,1.4 (6.6) h^−1
same,"MTT, mean transit time, estimate (RSE %)",[1]; final model fixed effect,0.4 (5) h
same,"Q/F, apparent intercompartmental clearance for parent drug, estimate (RSE %)",[1]; final model fixed effect,19.5 (1.3) L/h
same,"Vc/F, apparent volume of the central compartment for parent drug, estimate (RSE %)",[1]; final model fixed effect,28.8 (4.5) L
same,"Vp/F, apparent volume of the peripheral compartment for parent drug, estimate (RSE %)",[1]; final model fixed effect,105.6 (0.7) L
same,F higher in East Asian compared with non‐East Asian individuals,[1]; race covariate,23% and ~ 23%
same,Vp/F lower in East Asian compared with non‐East Asian individuals,[1]; race covariate,38%
same,"BOV F1, between‐occasion variability, estimate (RSE %)",[1]; random effect,52.9 (1.7)
same,"BOV MTT, between‐occasion variability, estimate (RSE %)",[1]; random effect,125 (2.2) h
same,"BSV CL/F, between‐subject variability, estimate (RSE %)",[1]; random effect,23.2 (5.6) L/h
same,"BSV Vc/F, estimate (RSE %)",[1]; random effect,306 (6.3) L
same,"BSV Vp/F, estimate (RSE %)",[1]; random effect,35.9 (6.9) L
same,"CL/F_ECOG2+, covariate effect of ECOG on CL/F, estimate (RSE %)",[1]; relative change (1 + estimate),−0.128 (43.9)
same,"CL/F_HEALTHGP, covariate effect of healthy individuals on CL/F, estimate (RSE %)",[1]; relative change (1 + estimate),0.645 (17.1)
same,"Vp/F_HEALTHGP, covariate effect of healthy individuals on Vp/F, estimate (RSE %)",[1]; relative change (1 + estimate),−0.424 (5.9)
same,metabolism by CYP3A enzymes into ACP‐5862,CYP3A enzymes,predominantly metabolized
same,"best overall response PR, number of patients",R/R CLL/SLL; [12],50
same,"best overall response PRL, number of patients",R/R CLL/SLL; [12],2
same,"best overall response SD, number of patients",R/R CLL/SLL; [12],6
same,relationship between exposures and efficacy endpoints (BOR and SPD),R/R CLL/SLL,flat relationships
same,BCRP substrate status,[2],substrate
same,"solubility, pH dependence",[3],solubility decreasing with increasing pH
same,"relationship of acalabrutinib AUC24h,ss with grade ≥2 or ≥3 adverse events","Exposure-safety; both Chinese patients and the overall population, 100–400 mg daily doses",flat relationship
same,"relationship between acalabrutinib AUC24h,ss and grade ≥3 AEs","Exposure-safety; overall population, 100 mg BID",flat relationship
same,"relationship between acalabrutinib AUC24h,ss and grade ≥2 and grade ≥3 AEs","Exposure-safety; overall population, logistic regression, daily doses 100 to 400 mg",no statistically significant relationship
same,dose excreted as unchanged acalabrutinib in urine and faeces,[4],less than 2%
same,dose recovered in the faeces,[4],84%
same,dose recovered in the urine,[4],12%
same,AUC higher in Chinese participants than in White patients,[5],48%
same,maximum tolerated dose,[6],not observed
same,BTK occupancy over 24 h,BTK [7],maximal
same,"best overall response CR, number of patients",R/R MCL; [13],12
same,"best overall response PD, number of patients",R/R MCL; [13],4
same,"best overall response PR, number of patients",R/R MCL; [13],16
same,"best overall response SD, number of patients",R/R MCL; [13],1
same,relationship between exposures and efficacy endpoints (BOR and SPD),R/R MCL,flat relationships
same,median time to peak plasma concentration (T max),[8]; after oral administration,0.75 h
same,absolute bioavailability,[8],25%
same,mean steady‐state volume of distribution (Vss),[8],approximately 34 L
same,mean terminal half‐life,[8],1.4 h
same,incidence of atrial fibrillation and haemorrhage compared with ibrutinib,[9],lower incidence
CC#CC(=O)NCCCC(=O)c1nc(-c2ccc(C(=O)Nc3ccccn3)cc2)c2c(N)nccn12 [ACP‐5862],"geometric mean AUC24h,ss higher in Chinese patients than in White patients",[1],28%
same,"geometric mean C max,ss higher in Chinese patients than in White patients",[1],28%
same,"CLM/F, apparent clearance of metabolite, estimate (RSE %)",[1]; final model fixed effect,21.5 (0.6) L/h
same,"QM/F, apparent intercompartmental clearance for metabolite, estimate (RSE %)",[1]; final model fixed effect,21.1 (2.9) L/h
same,"VcM/F, apparent volume of the central compartment for metabolite, estimate (RSE %)",[1]; final model fixed effect,24.3 (1.7) L
same,"VpM/F, apparent volume of the peripheral compartment for metabolite, estimate (RSE %)",[1]; final model fixed effect,90.9 (1.3) L
same,"BSV CLM/F, estimate (RSE %)",[1]; random effect,13.2 (18.7) L/h
same,"BSV QM/F, estimate (RSE %)",[1]; random effect,62.4 (13.8) L/h
same,"BSV VcM/F, estimate (RSE %)",[1]; random effect,37.4 (13.7) L
same,"BSV VpM/F, estimate (RSE %)",[1]; random effect,29.3 (18.8) L
same,relationship between exposures and efficacy endpoints (BOR and SPD),R/R CLL/SLL,flat relationships
same,potency for BTK inhibition compared with acalabrutinib,BTK [10],approximately 0.5 fold
same,free fraction (fu),[11],0.013
same,relationship between exposures and efficacy endpoints (BOR and SPD),R/R MCL,flat relationships
same,mean terminal half‐life,[8],6.6 h
